Calls of active or inactive are those of the source. The calls are words filed in the database; no cut-off is given here.
What was measured:
[1] = molecular target: T1, Polyunsaturated fatty acid 5-lipoxygenase (Homo sapiens, UniProt P09917); assay: Inhibition of 5-LO in PMNL cells; type: cell-based
T1 sequence (P09917 whole entry): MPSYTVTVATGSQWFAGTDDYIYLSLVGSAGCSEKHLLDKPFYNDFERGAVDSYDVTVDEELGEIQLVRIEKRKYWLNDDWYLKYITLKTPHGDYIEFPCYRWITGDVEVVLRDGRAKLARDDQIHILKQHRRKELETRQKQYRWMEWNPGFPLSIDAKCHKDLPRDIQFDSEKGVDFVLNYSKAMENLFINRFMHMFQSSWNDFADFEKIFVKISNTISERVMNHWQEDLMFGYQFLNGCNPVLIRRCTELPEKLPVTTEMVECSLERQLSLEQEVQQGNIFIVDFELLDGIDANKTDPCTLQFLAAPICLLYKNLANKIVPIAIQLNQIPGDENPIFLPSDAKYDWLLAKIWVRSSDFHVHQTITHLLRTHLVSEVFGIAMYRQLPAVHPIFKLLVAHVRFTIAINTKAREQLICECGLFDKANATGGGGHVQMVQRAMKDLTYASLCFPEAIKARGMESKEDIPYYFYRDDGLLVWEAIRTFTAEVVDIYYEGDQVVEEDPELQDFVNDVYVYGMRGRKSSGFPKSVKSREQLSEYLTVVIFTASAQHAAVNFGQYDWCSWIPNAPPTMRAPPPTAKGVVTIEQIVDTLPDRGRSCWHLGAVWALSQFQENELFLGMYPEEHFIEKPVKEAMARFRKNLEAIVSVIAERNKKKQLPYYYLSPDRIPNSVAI
In short: (§1)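 Freshly isolated human PMNL from leukocyte concentrates of healthy donors, 5 × 10⁶ cells/mL in PBS pH 7.4 with 1 mg/mL glucose and 1 mM CaCl₂. Preincubated with compound 15 min at RT, then stimulated with 2.5 µM A23187 plus 20 µM AA for 10 min at 37 °C. Stopped with methanol; LTB₄, its all-trans isomers and 5-H(P)ETE quantified by HPLC with PGB₁ internal standard.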

[2] = molecular target: T2, Polyunsaturated fatty acid 5-lipoxygenase (Homo sapiens) (UniProt P09917); assay: Inhibition of 5-LO in human PMNL cells at 10 uM relative to control; type: cell-based; set-up: scale not given: the % may be the effect or the level left; in short: as §1
T2 sequence (whole entry): T1 sequence (P09917 whole entry)

[3] = molecular target: T3, Prostaglandin G/H synthase 1 (Ovis aries) (UniProt P05979); assay: Inhibition of ovine COX1 assessed as remaining activity at 10 uM relative to control
T3 sequence (whole entry): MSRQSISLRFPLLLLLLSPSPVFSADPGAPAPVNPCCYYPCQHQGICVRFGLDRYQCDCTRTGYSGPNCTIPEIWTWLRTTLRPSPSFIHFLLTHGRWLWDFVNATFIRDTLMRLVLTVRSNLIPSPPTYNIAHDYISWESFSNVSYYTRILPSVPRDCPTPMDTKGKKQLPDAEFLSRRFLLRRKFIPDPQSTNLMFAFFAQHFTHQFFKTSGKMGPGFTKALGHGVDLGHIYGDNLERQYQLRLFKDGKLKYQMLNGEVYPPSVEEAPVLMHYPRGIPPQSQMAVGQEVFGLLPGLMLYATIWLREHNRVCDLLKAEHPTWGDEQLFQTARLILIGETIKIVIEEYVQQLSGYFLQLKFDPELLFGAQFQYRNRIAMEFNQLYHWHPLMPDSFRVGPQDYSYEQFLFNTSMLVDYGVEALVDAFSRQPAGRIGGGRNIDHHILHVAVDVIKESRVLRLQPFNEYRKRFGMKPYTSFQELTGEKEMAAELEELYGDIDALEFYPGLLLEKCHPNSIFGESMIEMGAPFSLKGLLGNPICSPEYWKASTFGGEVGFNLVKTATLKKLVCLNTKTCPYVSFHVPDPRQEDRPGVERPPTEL
In short: (§2)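 Ovine COX-1 (50 units) or human recombinant COX-2 (20 units) in 100 mM Tris pH 8 with 5 mM glutathione, 5 µM hemoglobin and 100 µM EDTA. Compound preincubation 5 min at 4 °C, then prewarming 60 s at 37 °C. AA added at 5 µM for COX-1 or 2 µM for COX-2, reacted 5 min at 37 °C. 12-HHT extracted and quantified by HPLC. Mean ± SE, n = 3.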

[4] = molecular target: T4, Prostaglandin G/H synthase 2 (Homo sapiens) (UniProt P35354); assay: Inhibition of human recombinant COX2 assessed as remaining activity at 10 uM relative to control; in short: as §2
T4 sequence (whole entry): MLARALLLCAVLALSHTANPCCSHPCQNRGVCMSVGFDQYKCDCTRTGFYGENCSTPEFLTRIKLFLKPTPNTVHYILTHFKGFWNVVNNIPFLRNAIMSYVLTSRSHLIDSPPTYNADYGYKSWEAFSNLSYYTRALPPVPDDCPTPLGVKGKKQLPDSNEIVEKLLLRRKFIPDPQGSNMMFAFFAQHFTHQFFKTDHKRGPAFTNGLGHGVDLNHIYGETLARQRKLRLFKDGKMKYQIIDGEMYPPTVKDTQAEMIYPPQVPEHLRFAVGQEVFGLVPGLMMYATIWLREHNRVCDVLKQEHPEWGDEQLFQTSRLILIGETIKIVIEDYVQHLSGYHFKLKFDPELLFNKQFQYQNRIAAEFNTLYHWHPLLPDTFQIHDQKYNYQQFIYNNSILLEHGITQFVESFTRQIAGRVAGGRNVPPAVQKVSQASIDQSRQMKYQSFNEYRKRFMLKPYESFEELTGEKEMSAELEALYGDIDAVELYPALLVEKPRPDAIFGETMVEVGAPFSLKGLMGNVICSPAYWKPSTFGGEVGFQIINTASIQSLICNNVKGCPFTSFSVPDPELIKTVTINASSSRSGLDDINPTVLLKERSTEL

[5] = molecular target: T5, Prostaglandin G/H synthase 2 (Homo sapiens, UniProt P35354); assay: Inhibition of human recombinant COX2; in short: as §2
T5 sequence (P35354 whole entry): T4 sequence (whole entry)

[6] = molecular target: T6, Prostaglandin E synthase (Homo sapiens) (UniProt O14684); assay: Inhibition of PGES1 in human A549 cell microsome assessed as PGE2 formation at 10 uM by cell-free assay relative to control; set-up: scale not given: the % may be the effect or the level left
T6 sequence (whole entry): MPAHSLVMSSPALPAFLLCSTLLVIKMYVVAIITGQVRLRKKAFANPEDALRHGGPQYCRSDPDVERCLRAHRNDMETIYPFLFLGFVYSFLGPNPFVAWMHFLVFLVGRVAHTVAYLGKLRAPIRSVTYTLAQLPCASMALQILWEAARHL
In short: (§3)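 Microsomes from A549 cells grown with IL-1β (1 ng/mL, 72 h), diluted in 0.1 M potassium phosphate pH 7.4 with 2.5 mM glutathione. Compound or DMSO added 15 min before PGH₂ (20 µM final). Reaction ran 1 min at 4 °C and was stopped with FeCl₂/citric acid. PGE₂ isolated by C18 SPE, then RP-HPLC with UV at 195 nm against 11β-PGE₂ internal standard.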

[7] = molecular target: T7, Prostaglandin G/H synthase 1 (Ovis aries, UniProt P05979); assay: Inhibition of ovine COX1; in short: as §2
T7 sequence (P05979 whole entry): T3 sequence (whole entry)

[8] = molecular target: T1, Polyunsaturated fatty acid 5-lipoxygenase; assay: Inhibition of human recombinant 5-LO expressed in Escherichia coli by cell-free assay
In short: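 Human 5-LO expressed in E. coli MV1190 (pT3-5LO) at 27 °C, partially purified from the 100000g lysate supernatant. Held in PBS pH 7.4 with 1 mM EDTA and 1 mM ATP with compound for 10 min at 4 °C, warmed 30 s at 37 °C, then started with 2 mM CaCl₂ plus 20 µM AA. After 10 min at 37 °C, stopped with cold methanol; products measured by HPLC.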

Prostaglandin E synthase = molecular target: T8, Prostaglandin E synthase (Homo sapiens, UniProt O14684); assay: Inhibition of PGES1 in human A549 cell microsome assessed as PGE2 formation by cell-free assay; in short: as §3
T8 sequence (O14684 whole entry): T6 sequence (whole entry)

| IC50 [1] [µM] | Activity [2] [%] | Activity [3] [%] | Activity [4] [%] | IC50 [5] [µM] | Activity [6] | IC50 [7] [µM] | IC50 [8] [µM] | IC50 (Prostaglandin E synthase) [µM] | SMILES |
| --- | --- | --- | --- | --- | --- | --- | --- | --- | --- |
| 5 | 16.8 | 42.2 | 32.5 | – | – | – | – | – | Cc1cccc(Nc2cc(Cl)nc(SC(C(=O)O)c3cccc4ccccc34)n2)c1C (stereo not given) |
| 1 | 3 | 67.3 | 61.3 | > 10 | 21.8% | > 10 | 2 | – | CCCCCCC(Sc1nc(Cl)cc(NCc2ccc(-c3ccccc3)cc2)n1)C(=O)O (stereo not given) |
| – | 2.8 | – | – | > 10 | 23% | > 10 | 1.5 | – | CCCCCC[C@H](Sc1nc(Cl)cc(Nc2ccc(-c3ccc(C#N)cc3)cc2)n1)C(=O)O |
| – | 80.1 | – | – | > 10 | inactive | > 10 | – | – | CCCCC(Sc1nc(OCCc2ccccc2)cc(OCCc2ccccc2)n1)C(=O)OCC (stereo not given) |
| – | 16.1 | – | – | > 10 | 70% | > 10 | – | – | CCCCCCC(Sc1nc(Cl)cc(NCCc2ccccc2)n1)C(=O)O (stereo not given) |
| 0.5 | 3.1 | 71.2 | 53.7 | > 10 | 24.9% | > 10 | 2 | 2.1 | CCCCCCC(Sc1nc(Cl)cc(Nc2cc(C)c(-c3ccccc3)cc2OC)n1)C(=O)O (stereo not given) |
| – | – | – | – | > 10 | inactive | > 10 | – | – | CC(=O)N(O)C/C=C/c1cccc(Oc2ccccc2)c1 |
| – | 37.1 | – | – | > 10 | 80.7% | > 10 | – | – | CCCCCCC(Sc1nc(Cl)cc(NCCOc2ccccc2)n1)C(=O)OCC (stereo not given) |

Further lines, the compound ahead of its results:

| SMILES | IC50 [1] [µM] | Activity [2] [%] | Activity [3] [%] | Activity [4] [%] | IC50 [5] [µM] | Activity [6] | IC50 [7] [µM] | IC50 [8] [µM] | IC50 (Prostaglandin E synthase) [µM] |
| --- | --- | --- | --- | --- | --- | --- | --- | --- | --- |
| CCCCC(Sc1nc(Cl)cc(Nc2cccc(C)c2C)n1)C(=O)O (stereo not given) | – | – | – | – | > 10 | inactive | > 10 | – | – |
| CCCCCCC(Sc1nc(Cl)cc(Nc2cccc(C)c2C)n1)C(=O)OCC (stereo not given) | – | – | – | – | > 10 | inactive | > 10 | – | – |
| CCCCCCCCC(Sc1nc(Cl)cc(Nc2cccc(C)c2C)n1)C(=O)O (stereo not given) | – | 7 | – | – | > 10 | 29.8% | > 10 | – | – |
| CCCCCCC(Sc1nc(Cl)cc(Nc2cc(OCC(F)(F)F)cc(OCC(F)(F)F)c2)n1)C(=O)O (stereo not given) | 1.5 | 8 | 40 | 70.4 | – | – | – | 3 | – |
| CCCCCCC(Sc1nc(Cl)cc(Nc2ccc3ncccc3c2)n1)C(=O)OCC (stereo not given) | – | – | 69.5 | 61.7 | > 10 | 39.1% | > 10 | – | 5.6 |
| Cc1cccc(Nc2cc(Cl)nc(SC(C)(C)C(=O)O)n2)c1C | – | – | – | – | > 10 | 83.8% | > 10 | – | – |

From ChEMBL document CHEMBL1151733, “Pirinixic acid derivatives as novel dual inhibitors of microsomal prostaglandin E2 synthase-1 and 5-lipoxygenase” (J Med Chem, 2008)
